Laboratory results: ChEMBL document CHEMBL1135717, “Minor groove DNA binders as antimicrobial agents. 1. Pyrrole tetraamides are potent antibacterials against vancomycin resistant Enterococci [corrected] and methicillin resistant Staphylococcus aureus” (J Med Chem, 2002)
Converted amounts (≈) assume the structure as drawn.

How the values were obtained:
[1] = Toxicity assessed in human T-cells using a colorimetric cell proliferation assay.; type: cell-based
In short: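 CCRF-CEM human leukemia T-cells in RPMI-1640 with 10% FBS and gentamicin 0.1 mg/mL, seeded at 4 × 10^4 cells/well. Compound added at start at 50, 25, 12.5 and 6.3 μM. WST-1 cleavage read by absorbance at 440 nm at 24, 48 and 72 h. Value reported as lowest % of no-compound control, typically 72 h at 50 μM. At least triplicate.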

Staphylococcus aureus = assay: In vitro antimicrobial activity against Methicillin resistant Staphylococcus aureus; type: functional
In short: (§1)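 Broth microdilution MIC per NCCLS M7-A4. Compounds dissolved fresh in DMSO as 10 mM stock, then diluted in BHI medium for VRE (BM4147, UCD3) or Mueller-Hinton medium for MRSA. Seven 1:2 serial dilutions gave test concentrations of 45.5 to 0.7 μM. MIC read by visual inspection of wells after 2 days.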

Enterococcus [2] = assay: In vitro antimicrobial activity against Vancomycin resistant enterococcus strain BM4147; type: functional; in short: as §1
Enterococcus [3] = assay: In vitro antimicrobial activity against Vancomycin resistant enterococcus strain UCD-3; type: functional; in short: as §1
Nucleic Acid [4] = assay: Changes in the DNA melting temperature of an AT-rich dodecamer (CGATTATTAAGC) (GCTTAATAATCG) upon binding of an equimolar amount of compound; type: nucleic-acid assay
In short: (§2)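 Melting monitored by UV absorbance at 260 nm in 10 mM HEPES pH 7.2, 0.1 mM EDTA, 50 mM NaCl. 12-bp AT-rich oligo at 5 μM mixed with compound at equimolar ratio. Temperature ramped 15 to 95 °C at 0.2 °C/min. Tm by derivative method, checked by hyperchromicity. ΔTm is Tm with compound minus Tm without. At least duplicate.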

Nucleic Acid [5] = assay: DNA binding measured as Changes in the DNA melting temperature of an AT-rich dodecamer (CGATTATTAAGC) (GCTTAATAATCG) upon binding of an equimolar amount of compound; type: nucleic-acid assay; in short: as §2

With `CCCn1cc(NC(=O)c2ccc(C(=O)Nc3cc(C(=O)NCCC(=N)N)n(CCC)c3)cc2)cc1C(=O)NCCC(=N)N` the NCC [1] was 61%, the MIC (Staphylococcus aureus) was 11.1 µM (≈ 6.71 µg/mL) and the MIC (Enterococcus [2]) was 5.6 µM (≈ 3.39 µg/mL). For the same compound, the MIC (Enterococcus [3]) was 5.6 µM (≈ 3.39 µg/mL) and the ΔTm (Nucleic Acid [4]) was 29.

In the case of `CC(C)CCn1cc(NC(=O)c2cnc(C(=O)Nc3cc(C(=O)NCCC(=N)N)n(CCC(C)C)c3)cn2)cc1C(=O)NCCC(=N)N`, the NCC [1] is reported as 32%, the ΔTm (Nucleic Acid [5]) is reported as 20 °C and the MIC (Staphylococcus aureus) is reported as 2.8 µM (≈ 1.86 µg/mL). It also gave an MIC (Enterococcus [2]) of 2.8 µM (≈ 1.86 µg/mL) and an MIC (Enterococcus [3]) of 2.8 µM (≈ 1.86 µg/mL).

In the case of `CC(C)CCn1cc(NC(=O)CCCCC(=O)Nc2cc(C(=O)NCCC(=N)N)n(CCC(C)C)c2)cc1C(=O)NCCC(=N)N`, the NCC [1] is reported as 87%, the ΔTm (Nucleic Acid [5]) is reported as 10 °C and the MIC (Staphylococcus aureus) is reported as > 45.5 µM. The MIC (Enterococcus [2]) was > 45.5 µM and the MIC (Enterococcus [3]) was > 45.5 µM.

`N=C(N)CCNC(=O)c1cc(NC(=O)c2ccc(C(=O)Nc3cc(C(=O)NCCC(=N)N)n(CC4CC4)c3)c([N+](=O)[O-])c2)cn1CC1CC1` showed an NCC [1] of 87%, a ΔTm (Nucleic Acid [5]) of 28 °C and an MIC (Staphylococcus aureus) of 1.4 µM (≈ 0.943 µg/mL). The MIC (Enterococcus [2]) was 2.8 µM (≈ 1.89 µg/mL) and the MIC (Enterococcus [3]) was 2.8 µM (≈ 1.89 µg/mL).

`Cc1cc(C(=O)Nc2cc(C(=O)NCCC(=N)N)n(CCC(C)C)c2)c(C)cc1C(=O)Nc1cc(C(=O)NCCC(=N)N)n(CCC(C)C)c1` gave an NCC [1] of 75%, a ΔTm (Nucleic Acid [5]) of 12 °C and an MIC (Staphylococcus aureus) of 11.4 µM (≈ 7.85 µg/mL). The MIC (Enterococcus [2]) was > 45.5 µM and the MIC (Enterococcus [3]) was > 45.5 µM.

In the case of `CC/N=C(\N)CCNC(=O)c1cc(NC(=O)c2ccc(C(=O)Nc3cc(C(=O)NCC/C(N)=N/CC)n(CCC(C)C)c3)cc2)cn1CCC(C)C`, the NCC [1] is reported as 74%, the ΔTm (Nucleic Acid [5]) is reported as 27 °C and the MIC (Staphylococcus aureus) is reported as 1.4 µM (≈ 1 µg/mL). It also gave an MIC (Enterococcus [2]) of 1.4 µM (≈ 1 µg/mL) and an MIC (Enterococcus [3]) of 1.4 µM (≈ 1 µg/mL).

`Cc1cc(C(=O)Nc2cc(C(=O)NCCC(=N)N)n(CCC(C)C)c2)ccc1C(=O)Nc1cc(C(=O)NCCC(=N)N)n(CCC(C)C)c1` showed an NCC [1] of 38%, a ΔTm (Nucleic Acid [5]) of 24 °C and an MIC (Staphylococcus aureus) of 0.7 µM (≈ 0.472 µg/mL). It also gave an MIC (Enterococcus [2]) of 1.4 µM (≈ 0.945 µg/mL) and an MIC (Enterococcus [3]) of 1.4 µM (≈ 0.945 µg/mL).

Work on `N=C(N)CCNC(=O)c1cc(NC(=O)c2ccc(C(=O)Nc3cc(C(=O)NCCC(=N)N)n(CC4CC4)c3)nc2)cn1CC1CC1` yielded an NCC [1] of 82%, a ΔTm (Nucleic Acid [5]) of 27 °C and an MIC (Staphylococcus aureus) of 1.4 µM (≈ 0.882 µg/mL). It also gave an MIC (Enterococcus [2]) of 1.4 µM (≈ 0.882 µg/mL) and an MIC (Enterococcus [3]) of 2.8 µM (≈ 1.76 µg/mL).

Compound `CC(C)CCn1cc(NC(=O)c2ccc(C(=O)Nc3cc(C(=O)NCCC(=N)N)n(CCC(C)C)c3)nc2)cc1C(=O)NCCC(=N)N` has an NCC [1] of 3%, a ΔTm (Nucleic Acid [5]) of 25 °C and an MIC (Staphylococcus aureus) of 1.4 µM (≈ 0.927 µg/mL). The MIC (Enterococcus [2]) was 0.7 µM (≈ 0.463 µg/mL) and the MIC (Enterococcus [3]) was 1.4 µM (≈ 0.927 µg/mL).

In the case of `Cc1cc(C(=O)Nc2cc(C(=O)NCCC(=N)N)n(CC3CC3)c2)ccc1C(=O)Nc1cc(C(=O)NCCC(=N)N)n(CC2CC2)c1`, the NCC [1] is reported as 87%, the ΔTm (Nucleic Acid [5]) is reported as 26 °C and the MIC (Staphylococcus aureus) is reported as 2.8 µM (≈ 1.8 µg/mL). For the same compound, the MIC (Enterococcus [2]) was 2.8 µM (≈ 1.8 µg/mL) and the MIC (Enterococcus [3]) was 2.8 µM (≈ 1.8 µg/mL).

Compound `CC(C)CCn1cc(NC(=O)c2ccnc(C(=O)Nc3cc(C(=O)NCCC(=N)N)n(CCC(C)C)c3)c2)cc1C(=O)NCCC(=N)N` has an NCC [1] of 6%, a ΔTm (Nucleic Acid [5]) of 11 °C and an MIC (Staphylococcus aureus) of 2.8 µM (≈ 1.85 µg/mL). The MIC (Enterococcus [2]) was 22.7 µM (≈ 15 µg/mL) and the MIC (Enterococcus [3]) was 22.7 µM (≈ 15 µg/mL).

`N=C(N)CCNC(=O)c1cc(NC(=O)c2ccc(C(=O)Nc3cc(C(=O)NCCC(=N)N)n(CC4CC4)c3)cc2)cn1CC1CC1` showed an NCC [1] of 72%, a ΔTm (Nucleic Acid [5]) of 28 °C and an MIC (Staphylococcus aureus) of 1.4 µM (≈ 0.88 µg/mL). It also gave an MIC (Enterococcus [2]) of 2.8 µM (≈ 1.76 µg/mL) and an MIC (Enterococcus [3]) of 0.7 µM (≈ 0.44 µg/mL).

With `CC(C)CCn1cc(NC(=O)c2ccc3cc(C(=O)Nc4cc(C(=O)NCCC(=N)N)n(CCC(C)C)c4)ccc3c2)cc1C(=O)NCCC(=N)N` the NCC [1] was 0%, the ΔTm (Nucleic Acid [5]) was 24 °C and the MIC (Staphylococcus aureus) was > 45.5 µM. For the same compound, the MIC (Enterococcus [2]) was > 45.5 µM and the MIC (Enterococcus [3]) was > 45.5 µM.

`C/N=C(\N)CCNC(=O)c1cc(NC(=O)c2ccc(C(=O)Nc3cc(C(=O)NCC/C(N)=N/C)n(CCC(C)C)c3)cc2)cn1CCC(C)C` gave a ΔTm (Nucleic Acid [5]) of 28 °C, an MIC (Staphylococcus aureus) of 0.7 µM (≈ 0.482 µg/mL) and an MIC (Enterococcus [2]) of 1.4 µM (≈ 0.964 µg/mL). The MIC (Enterococcus [3]) was 1.4 µM (≈ 0.964 µg/mL).

`Cn1cc(NC(=O)c2ccc(C(=O)Nc3cc(C(=O)NCCC(=N)N)n(C)c3)cc2)cc1C(=O)NCCC(=N)N` showed an NCC [1] of 56%, an MIC (Staphylococcus aureus) of 22.7 µM (≈ 12.5 µg/mL) and an MIC (Enterococcus [2]) of 22.2 µM (≈ 12.2 µg/mL). The MIC (Enterococcus [3]) was > 45.5 µM and the ΔTm (Nucleic Acid [4]) was 30.
